Reference: ChEMBL document CHEMBL1157704, “Potent activity against K562 cells by polyamide-seco-CBI conjugates targeting histone H4 genes” (Bioorg Med Chem, 2010)
Active and inactive are the calls of the source.

Tests used:
[1] = system: K562; assay: Cell cycle arrest in human K562 cells assessed as increase in accumulation at S phase at 125 to 250 nM after 48 hrs propidium iodide staining-based FACS analysis; assay type: functional
Outline: (§1)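 K562 cells, from ATCC and kept under ATCC-recommended conditions, were treated for 48 h and pelleted at 200g for 5 min. They were resuspended in PBS, fixed with prechilled 70% ethanol and stained with propidium iodide at 50 µg/mL. DNA content was read by flow cytometry to assign the G0–G1, S and G2–M fractions; sub-2C DNA content was taken as apoptosis.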

[2] = system: K562; assay: Effect on CLGN gene expression in human K562 cells assessed as change in mRNA transcript expression at 10 nM after 48 hrs by DNA microarray analysis relative to control; assay type: functional
Outline: (§2)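 Transcripts were profiled on Affymetrix GeneChip Human Gene 1.0 ST arrays in K562 cells treated at 10 nM. Treated cells were collected at 6, 12, 24 and 48 h; untreated controls were collected at 48 h. Transcripts changed at least twofold versus control were scored.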

[3] = system: K562; assay: Effect on STAG1 gene expression in human K562 cells assessed as change in mRNA transcript expression at 10 nM after 48 hrs by DNA microarray analysis relative to control; assay type: functional
Outline: (§3)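 K562 CML cells (b3a2 Bcr-Abl) in standard ATCC-recommended culture, exposed once to 10 nM conjugate and harvested at 48 h. Untreated controls were also collected at 48 h. Transcripts were profiled on Human Gene 1.0 ST whole-genome oligonucleotide arrays, and each treated level was expressed relative to the untreated control, with a cutoff of at least twofold change.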

[4] = system: K562; assay: Effect on GPR56 gene expression in human K562 cells assessed as change in mRNA transcript expression at 10 nM after 48 hrs by DNA microarray analysis relative to control; assay type: functional; outline: as §2
[5] = system: K562; assay: Effect on HIST1H3D gene expression in human K562 cells assessed as change in mRNA transcript expression at 10 nM after 48 hrs by DNA microarray analysis relative to control; assay type: functional; outline: as §2
[6] = system: K562; assay: Effect on HIST1H4C gene expression in human K562 cells assessed as down-regulation of mRNA transcript expression at 10 nM after 48 hrs by DNA microarray analysis relative to control; assay type: functional; outline: as §2
[7] = system: histone H4c gene fragment DNA (human); assay: Binding affinity to 5'-ACGCCA-3' sequence of 223 bp human histone H4c gene fragment DNA assessed as DNA alkylating activity at 5 to 100 nM after 15 hrs by PAGE
[8] = system: K562; assay: Effect on CD226 gene expression in human K562 cells assessed as change in mRNA transcript expression at 10 nM after 48 hrs by DNA microarray analysis relative to control; assay type: functional; outline: as §2
[9] = system: K562; assay: Effect on HSPA1B gene expression in human K562 cells assessed as change in mRNA transcript expression at 10 nM after 48 hrs by DNA microarray analysis relative to control; assay type: functional; outline: as §3
[10] = system: K562; assay: Effect on HIST1H1D gene expression in human K562 cells assessed as change in mRNA transcript expression at 10 nM after 48 hrs by DNA microarray analysis relative to control; assay type: functional; outline: as §2
[11] = system: K562; assay: Cell cycle arrest in human K562 cells assessed as decrease in accumulation at G1 phase at 125 to 250 nM after 48 hrs propidium iodide staining-based FACS analysis; assay type: functional; outline: as §1
[12] = system: K562; assay: Effect on HTR1F gene expression in human K562 cells assessed as change in mRNA transcript expression at 10 nM after 48 hrs by DNA microarray analysis relative to control; assay type: functional; outline: as §3
[13] = system: K562; assay: Effect on HSPA1A gene expression in human K562 cells assessed as change in mRNA transcript expression at 10 nM after 48 hrs by DNA microarray analysis relative to control; assay type: functional; outline: as §3
[14] = system: K562; assay: Effect on INPP5D gene expression in human K562 cells assessed as change in mRNA transcript expression at 10 nM after 48 hrs by DNA microarray analysis relative to control; assay type: functional; outline: as §3
[15] = system: K562; assay: Effect on MYL4 gene expression in human K562 cells assessed as change in mRNA transcript expression at 10 nM after 48 hrs by DNA microarray analysis relative to control; assay type: functional; outline: as §3
[16] = system: K562; assay: Effect on C0MMD1 gene expression in human K562 cells assessed as change in mRNA transcript expression at 10 nM after 48 hrs by DNA microarray analysis relative to control; assay type: functional; outline: as §2
[17] = system: K562; assay: Effect on SLFN14 gene expression in human K562 cells assessed as change in mRNA transcript expression at 10 nM after 48 hrs by DNA microarray analysis relative to control; assay type: functional; outline: as §3
[18] = system: K562; assay: Effect on UBE2W gene expression in human K562 cells assessed as change in mRNA transcript expression at 10 nM after 48 hrs by DNA microarray analysis relative to control; assay type: functional
Outline: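 K562 CML cells (b3a2 Bcr-Abl) kept under standard culture conditions were exposed to 10 nM conjugate and harvested at 6, 12, 24 and 48 h. Untreated controls were harvested at 48 h. Whole-transcript oligonucleotide microarray profiling was done, and changes of at least twofold versus control were scored.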

[19] = system: K562; assay: Effect on FERMT2 gene expression in human K562 cells assessed as change in mRNA transcript expression at 10 nM after 48 hrs by DNA microarray analysis relative to control; assay type: functional; outline: as §2
[20] = system: K562; assay: Effect on HIST1H4B gene expression in human K562 cells assessed as down-regulation of mRNA transcript expression at 10 nM after 48 hrs by DNA microarray analysis relative to control; assay type: functional; outline: as §2
[21] = system: K562; assay: Effect on PRF1 gene expression in human K562 cells assessed as change in mRNA transcript expression at 10 nM after 48 hrs by DNA microarray analysis relative to control; assay type: functional; outline: as §3
[22] = system: K562; assay: Effect on ITGA2B gene expression in human K562 cells assessed as change in mRNA transcript expression at 10 nM after 48 hrs by DNA microarray analysis relative to control; assay type: functional; outline: as §3
[23] = system: K562; assay: Effect on TDRG1 gene expression in human K562 cells assessed as change in mRNA transcript expression at 10 nM after 48 hrs by DNA microarray analysis relative to control; assay type: functional; outline: as §3
[24] = system: K562; assay: Effect on PITPNC1 gene expression in human K562 cells assessed as change in mRNA transcript expression at 10 nM after 48 hrs by DNA microarray analysis relative to control; assay type: functional; outline: as §3
[25] = system: K562; assay: Effect on HIST2H2B gene expression in human K562 cells assessed as change in mRNA transcript expression at 10 nM after 48 hrs by DNA microarray analysis relative to control; assay type: functional; outline: as §3
[26] = system: K562; assay: Effect on NTS gene expression in human K562 cells assessed as change in mRNA transcript expression at 10 nM after 48 hrs by DNA microarray analysis relative to control; assay type: functional; outline: as §3
[27] = system: K562; assay: Effect on RHCE/RHD gene expression in human K562 cells assessed as change in mRNA transcript expression at 10 nM after 48 hrs by DNA microarray analysis relative to control; assay type: functional; outline: as §3
[28] = system: K562; assay: Effect on COMMD10 gene expression in human K562 cells assessed as change in mRNA transcript expression at 10 nM after 48 hrs by DNA microarray analysis relative to control; assay type: functional; outline: as §2

Activity [7]: Active
Compound: CC(=O)Nc1cn(C)c(C(=O)Nc2cn(C)c(C(=O)NCCC(=O)Nc3cn(C)c(C(=O)NCCCC(=O)Nc4cc(C(=O)Nc5cn(C)c(C(=O)Nc6ccc7[nH]c(C(=O)N8CC(CCl)c9c8cc(O)c8ccccc98)cc7c6)n5)n(C)c4)n3)n2)n1 (stereo not drawn)
Activity [1]: Active | fold change (FC) [2]: >=2 | fold change (FC) [3]: >=2 | fold change (FC) [4]: >=2 | fold change (FC) [5]: >=2 | fold change (FC) [6]: 2.86 | fold change (FC) [8]: >=2 | fold change (FC) [9]: >=2 | fold change (FC) [10]: >=2 | Activity [11]: Active | fold change (FC) [12]: >=2 | fold change (FC) [13]: >=2 | fold change (FC) [14]: >=2 | fold change (FC) [15]: >=2 | fold change (FC) [16]: >=2 | fold change (FC) [17]: >=2 | fold change (FC) [18]: >=2 | fold change (FC) [19]: >=2 | fold change (FC) [20]: 3.91 | fold change (FC) [21]: >=2 | fold change (FC) [22]: >=2 | fold change (FC) [23]: >=2 | fold change (FC) [24]: >=2 | fold change (FC) [25]: >=2 | fold change (FC) [26]: >=2 | fold change (FC) [27]: >=2 | fold change (FC) [28]: >=2
